According to ChEMBL document CHEMBL3351398, “Discovery of a Potent and Selective DGAT1 Inhibitor with a Piperidinyl-oxy-cyclohexanecarboxylic Acid Moiety” (ACS Med Chem Lett, 2014):
In brackets after ≈: the same amount, converted by molar mass.

Columns and labels:
[1] = Half life in Beagle dog at 1 mg/kg, iv or 4 mg/kg, po; format: ADME, organism-based, Canis lupus familiaris; details: in vivo
In short: (§1)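 Single-dose pharmacokinetics. Beagle dogs were dosed at 1 mg/kg iv as a solution in 30% captisol (pH 8) and at 4 mg/kg po in 0.5 methylcellulose.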

[2] = AUC in Sprague-Dawley rat at 2 mg/kg, po; format: ADME, organism-based; parameters: dose 2 mg/kg, route oral; details: plasma
Rattus norvegicus [3] = assay: Inhibition of plasma triglyceride accumulation in Sprague-Dawley rat at 1 mg/kg, po dosed 2 hrs before lipid challenge and measured at 18 hrs by lipid tolerance test; format: functional
In short: (§2)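 Rat lipid tolerance test at oral doses of 1 and 3 mpk. Reduction of lipid excursion was normalized to a reference DGAT1 inhibitor given at 10 mpk, set as 100%. Plasma drug levels were the parent and its cis isomer combined, measured 4 h after oral dosing.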

[4] = Drug level in adipose fat of C57BL/6 mouse assessed as cis-4-((1-(5-(5-(trifluoromethyl)-1H-benzo[d]imidazol-2-yl)pyridin-2-yl)piperidin-4-yl)oxy)cyclohexanecarboxylic acid level at 10 mg/kg, po after 3 hrs; format: ADME, organism-based, Adipose tissue; parameters: dose 10 mg/kg, route oral; details: in vivo, read-out: Drug uptake
In short: (§3)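 Tissue distribution in C57BL/6 mice. A single oral dose of 10 mg/kg was given as a solution in EtOH/PEG400/water (10:50:40). Parent and its cis isomer were both measured, in μM, in plasma, liver, small intestine, adipose fat and skin at 3 h and 24 h.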

[5] = Oral bioavailability in Sprague-Dawley rat at 2 mg/kg; format: ADME, organism-based; details: in vivo
[6] = Drug level in skin of C57BL/6 mouse at 10 mg/kg, po after 3 hrs; format: ADME, organism-based, Zone of skin; parameters: dose 10 mg/kg, route oral; details: read-out: Drug uptake; in short: as §3
Salmonella typhimurium [7] = assay: Induction of mutagenicity in Salmonella typhimurium TA98 assessed as increase in number of revertants in absence of metabolic activation; format: toxicity, organism-based; details: salmonella enterica subsp. enterica serovar typhimurium
In short: (§4)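 Microbial reverse-mutation (Ames) test in strains TA1535, TA98 and TA100, with and without metabolic activation. The concentration range was 30 to 5000 μg/plate. A positive call required a 2-fold or greater increase in revertants relative to the solvent control.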

[8] = Volume of distribution at steady state in Sprague-Dawley rat at 1 mg/kg, iv or 2 mg/kg, po; format: ADME, organism-based; details: in vivo, read-out: Vdss
In short: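 Sprague–Dawley rats were dosed as a solution in EtOH/PEG400/water (10:50:40), 1 mg/kg iv and 2 mg/kg po. Pharmacokinetic parameters were derived from these dosings.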

Liver = assay: Drug level in liver of C57BL/6 mouse assessed as cis-4-((1-(5-(5-(trifluoromethyl)-1H-benzo[d]imidazol-2-yl)pyridin-2-yl)piperidin-4-yl)oxy)cyclohexanecarboxylic acid level at 10 mg/kg, po after 3 hrs; format: ADME, organism-based; parameters: dose 10 mg/kg, route oral; details: in vivo, read-out: Drug uptake; in short: as §3
[9] = Unbound fraction in human plasma; format: ADME, cell-free
Salmonella typhimurium [10] = assay: Induction of mutagenicity in Salmonella typhimurium TA100 assessed as increase in number of revertants in absence of metabolic activation; format: toxicity, organism-based; details: salmonella enterica subsp. enterica serovar typhimurium; in short: as §4
Plasma = assay: Drug level in plasma of C57BL/6 mouse assessed as cis-4-((1-(5-(5-(trifluoromethyl)-1H-benzo[d]imidazol-2-yl)pyridin-2-yl)piperidin-4-yl)oxy)cyclohexanecarboxylic acid level at 10 mg/kg, po after 24 hrs; format: ADME, organism-based; parameters: dose 10 mg/kg, route oral; details: in vivo; in short: as §3
Zone of skin = assay: Drug level in skin of C57BL/6 mouse assessed as cis-4-((1-(5-(5-(trifluoromethyl)-1H-benzo[d]imidazol-2-yl)pyridin-2-yl)piperidin-4-yl)oxy)cyclohexanecarboxylic acid level at 10 mg/kg, po after 24 hrs; format: ADME, organism-based; parameters: dose 10 mg/kg, route oral; details: in vivo, read-out: Drug uptake; in short: as §3
[11] = biological target: T1, Diacylglycerol O-acyltransferase 1 (Homo sapiens, UniProt O75907); assay: Inhibition of human DGAT1
T1 sequence (O75907 whole entry): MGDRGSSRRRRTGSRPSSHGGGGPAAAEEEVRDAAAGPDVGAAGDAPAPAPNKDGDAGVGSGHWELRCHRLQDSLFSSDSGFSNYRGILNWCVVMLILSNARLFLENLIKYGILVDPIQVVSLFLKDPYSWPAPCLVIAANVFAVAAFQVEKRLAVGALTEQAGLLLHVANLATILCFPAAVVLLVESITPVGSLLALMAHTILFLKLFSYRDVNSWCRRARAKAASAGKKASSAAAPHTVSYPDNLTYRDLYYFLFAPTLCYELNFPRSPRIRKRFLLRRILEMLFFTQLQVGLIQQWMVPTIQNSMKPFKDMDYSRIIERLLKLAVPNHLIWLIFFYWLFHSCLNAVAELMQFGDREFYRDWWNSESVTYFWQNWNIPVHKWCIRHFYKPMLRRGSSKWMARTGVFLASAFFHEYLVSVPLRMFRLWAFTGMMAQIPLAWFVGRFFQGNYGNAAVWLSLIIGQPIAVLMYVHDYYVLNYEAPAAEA

Mus musculus = assay: Inhibition of plasma triglyceride accumulation in mouse at 10 mg/kg, po dosed 2 hrs before lipid challenge and measured at 18 hrs by lipid tolerance test; format: functional
In short: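 Mouse lipid tolerance test measuring plasma triglyceride excursion. Dosing was 10 mpk oral, with triglyceride reduction read at 18 h.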

[12] = Clearance in Sprague-Dawley rat at 1 mg/kg, iv or 2 mg/kg, po; format: ADME, organism-based; details: in vivo
Salmonella typhimurium [13] = assay: Induction of mutagenicity in Salmonella typhimurium TA1535 assessed as increase in number of revertants in absence of metabolic activation; format: toxicity, organism-based; details: salmonella enterica subsp. enterica serovar typhimurium; in short: as §4
[14] = Clearance in Beagle dog at 1 mg/kg, iv or 4 mg/kg, po; format: ADME, organism-based, Canis lupus familiaris; details: in vivo; in short: as §1
Rattus norvegicus [15] = assay: AUC in Sprague-Dawley rat assessed as cis-4-((1-(5-(5-(trifluoromethyl)-1H-benzo[d]imidazol-2-yl)pyridin-2-yl)piperidin-4-yl)oxy)cyclohexanecarboxylic acid rat at 2 mg/kg, po; format: ADME, organism-based, Plasma; parameters: dose 2 mg/kg, route oral; details: in vivo
[16] = Drug level in liver of C57BL/6 mouse at 10 mg/kg, po after 3 hrs; format: ADME, organism-based; parameters: dose 10 mg/kg, route oral; details: read-out: Drug uptake; in short: as §3
Intestine = assay: Drug level in small intestine of C57BL/6 mouse assessed as cis-4-((1-(5-(5-(trifluoromethyl)-1H-benzo[d]imidazol-2-yl)pyridin-2-yl)piperidin-4-yl)oxy)cyclohexanecarboxylic acid level at 10 mg/kg, po after 24 hrs; format: ADME, organism-based; parameters: dose 10 mg/kg, route oral; details: in vivo, read-out: Drug uptake; in short: as §3
[17] = Drug level in small intestine of C57BL/6 mouse at 10 mg/kg, po after 24 hrs; format: ADME, organism-based; parameters: dose 10 mg/kg, route oral; details: read-out: Drug uptake; in short: as §3
[18] = Solubility in PBS buffer at pH 2; format: physicochemical
In short: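 High-throughput solubility test in PBS buffer at pH 2 and at pH 7. Free form and salt forms (TFA, formate, ammonium) were tested separately.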

[19] = Drug level in adipose fat of C57BL/6 mouse assessed as cis-4-((1-(5-(5-(trifluoromethyl)-1H-benzo[d]imidazol-2-yl)pyridin-2-yl)piperidin-4-yl)oxy)cyclohexanecarboxylic acid level at 10 mg/kg, po after 24 hrs; format: ADME, organism-based, Adipose tissue; parameters: dose 10 mg/kg, route oral; details: in vivo, read-out: Drug uptake; in short: as §3
Adenosine receptor A2a = Adenosine receptor A2a (Homo sapiens, UniProt P29274); assay: Binding affinity to human A2A receptor
In short: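 Recombinant human A2A receptor was tested in an in-house radioligand competition binding assay. The value is reported as Ki.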

[20] = Plasma concentration in Sprague-Dawley rat at 3 mg/kg, po dosed 2 hrs before lipid challenge and measured at 4 hrs by lipid tolerance test; format: ADME, organism-based; parameters: dose 3 mg/kg, route oral; in short: as §2
[21] = Drug level in adipose fat of C57BL/6 mouse at 10 mg/kg, po after 24 hrs; format: ADME, organism-based, Adipose tissue; parameters: dose 10 mg/kg, route oral; details: read-out: Drug uptake; in short: as §3

Sequence of Adenosine receptor A2a (P29274 whole entry): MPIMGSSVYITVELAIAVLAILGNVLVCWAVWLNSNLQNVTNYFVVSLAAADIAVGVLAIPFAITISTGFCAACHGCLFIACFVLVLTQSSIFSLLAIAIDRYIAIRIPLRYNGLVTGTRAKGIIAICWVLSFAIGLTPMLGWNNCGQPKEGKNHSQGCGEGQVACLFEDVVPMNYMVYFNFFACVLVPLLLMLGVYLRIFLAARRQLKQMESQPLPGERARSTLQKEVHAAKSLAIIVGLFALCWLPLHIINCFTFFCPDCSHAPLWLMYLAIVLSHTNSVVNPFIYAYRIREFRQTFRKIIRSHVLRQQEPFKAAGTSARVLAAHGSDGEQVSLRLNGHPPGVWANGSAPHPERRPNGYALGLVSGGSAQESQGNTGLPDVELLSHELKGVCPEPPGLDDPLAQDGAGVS

`O=C(O)[C@H]1CC[C@H](OC2CCN(c3ccc(-c4nc5cc(C(F)(F)F)ccc5[nH]4)cn3)CC2)CC1` gave a half-life [1] of 1.16 h, an AUC [2] of 1 µM·h and an inhibition in vivo at 1 mg/kg (Rattus norvegicus [3]) of 80%. For the same molecule, the concentration [4] was 21 nM, the bioavailability [5] was 8% and the concentration at 3 h [6] was 404 nM. For the same molecule, the Activity (Salmonella typhimurium [7]) was “Non-toxic”, the Vd [8] was 0.19 L/kg and the concentration (Liver) was 6910 nM. The fraction unbound [9] was 0.09, the Activity (Salmonella typhimurium [10]) was “Non-toxic” and the concentration (Plasma) was less than 10 nM. It also gave a concentration (Zone of skin) of 18 nM, an IC50 [11] of 3.9 nM and an inhibition in vivo at 10 mg/kg (Mus musculus) of 89%. The clearance [12] was 5.82 mL/min/kg, the Activity (Salmonella typhimurium [13]) was “Non-toxic” and the clearance [14] was 88.9 mL/min/kg. It also gave an AUC (Rattus norvegicus [15]) of 0.97 µM·h, a concentration at 3 h [16] of 21600 nM and a concentration (Intestine) of 76 nM. It also gave a concentration at 24 h [17] of 711 nM, a solubility [18] of 167 µM (≈ 81.6 µg/mL) and a concentration [19] of less than 10 nM. It also gave a Ki (Adenosine receptor A2a) of 4600 nM, a concentration at 4 h [20] of 58 nM and a concentration at 24 h [21] of less than 10 nM.
